The values that follow come from PubChem BioAssay AID720702 (The Scripps Research Institute Molecular Screening Center, 2013).

Screen size: about 370,000 compounds; about 1,200 (0.32%) were called active.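 Rule for the calls: active = inhibition above the mean of all tested compounds plus 3 SD, set per campaign (cut at about 25% in these data); inactive = the rest.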 Only a selection was taken, and actives are over-represented in it overall.

Sequence of Tyrosyl-DNA phosphodiesterase 2 (Homo sapiens) (O95551 whole entry, looked up): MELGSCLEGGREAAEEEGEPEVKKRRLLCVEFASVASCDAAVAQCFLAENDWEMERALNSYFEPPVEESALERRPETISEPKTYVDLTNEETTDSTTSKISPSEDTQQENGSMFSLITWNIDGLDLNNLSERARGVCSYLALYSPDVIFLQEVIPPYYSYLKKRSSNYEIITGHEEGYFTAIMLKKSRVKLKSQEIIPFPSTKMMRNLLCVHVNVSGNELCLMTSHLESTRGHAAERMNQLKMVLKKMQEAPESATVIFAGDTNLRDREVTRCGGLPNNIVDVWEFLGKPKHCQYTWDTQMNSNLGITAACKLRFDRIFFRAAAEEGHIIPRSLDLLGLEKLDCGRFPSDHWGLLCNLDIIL

In the assay the target is Tyrosyl-DNA phosphodiesterase 2 (Homo sapiens) (UniProt O95551). As to the kind of experiment: human TDP2 enzyme inhibitors, primary screen, biochemical, epi absorbance, recombinant enzyme (AID 720702).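 Note: 0% = DMSO with enzyme and 100% = buffer with substrate but no TDP2.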 As to conditions: recombinant TDP2, T5PNP hydrolysis, p-nitrophenol absorbance 415 nm; at 12.8 µM; stronger effect = higher value. The method, boiled down:
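System – recombinant human TDP2 · Amount – 120 nM TDP2 per well · Buffer or medium – Mg2+-containing Tris-HCl buffer, pH 7.5 · Reagent – T5PNP substrate, 5 mM · Dosing – 12.8 µM single point, 1% DMSO · Incubation – 2 h at 37 °C · Measured by – epi absorbance · Read-out basis – percent inhibition · Benchmarks – high control without enzyme, low control DMSO plus TDP2 · Repeats – singlicate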
What is called inhibition is the relative decrease from the control value, in per cent. Turning to `O=C(NCc1ccccc1Cl)C1CCC(CNc2c(N3CCCCC3)c(=O)c2=O)CC1` (stereo unspecified), the inhibition was 1.69% (inactive).

With `O=C(OCC(=O)N1CCN(c2ccccc2)CC1)c1ccc([N+](=O)[O-])s1`, the inhibition was 31.9% (active).

For the compound `CC1CCCC(NC(=O)c2cc(S(=O)(=O)N3CCCCC3)ccc2Cl)C1C` (stereo unspecified), the inhibition was 5.78% (inactive).

For the compound `COC1=C[C@H](C(=O)NCCNC(C)=O)[C@H](C)[C@@H](c2ccccc2)CC1=O`, the inhibition was 6.52% (inactive).

For the compound `CCOC(=O)N1CCC(NC(=O)Cc2cn(C)c3ccccc23)CC1`, the inhibition was -2.66% (inactive).

For `CC1CCN(c2ccc(C(=O)O)cc2NS(=O)(=O)c2ccc(Br)s2)CC1`, the inhibition is 4.53% (inactive).

Consider `CCCN(CCC)c1c([N+](=O)[O-])c(=O)oc2ccccc12`, for which the inhibition is 6.98% (inactive).

As for `NS(=O)(=O)c1ccc(CCNC(=O)c2nc(CS(=O)(=O)c3ccc(Cl)cc3)no2)cc1`, the inhibition is -7.74% (inactive).

`CCCOc1ccc(Oc2c(Cl)cnn(Cc3cccc4ccccc34)c2=O)cc1`: the inhibition is -7.56% (inactive).

In the case of `O=C(NCCC1=CCCCC1)C1CCN(S(=O)(=O)c2ccc(Cl)s2)CC1`, the inhibition is 6.48% (inactive).

For `Cc1ccc(S(=O)(=O)NNC(=S)NC(C)(C)C)cc1`, the inhibition is 0.38% (inactive).

`CC1=C(C(=O)N(C(C)C)C(C)C)CC(CC(=O)NCCCCc2ccccc2)C(=O)N1CCC1=CCCCC1` (stereo unspecified): the inhibition was -5.04% (inactive).

For the compound `COCCNC(=O)c1ccc(S(=O)(=O)c2ccc(Cl)cc2)c(NC(C)=O)c1`, the inhibition is 27.5% (active).

In the case of `O=C(Nc1ccccc1F)C1C2C=CC3(O2)C1C(=O)N(c1cccnc1)C3C(=O)NC1CCCCC1` (stereo unspecified), the inhibition was -0.47% (inactive).

In the case of `Cc1cc(C)nc(NC(=S)N2CCN(c3ccc(C(F)(F)F)cn3)CC2)c1`, the inhibition was -1.93% (inactive).

Consider `CCn1c(SCC(C)=O)nc2sc3c(c2c1=O)CCCC3`, for which the inhibition was -7.52% (inactive).

As to `CCOC(=O)c1ccc(Nc2cc3ccccc3c(=O)[nH]2)cc1`, the inhibition is 44.6% (active).

With `COc1ccc(C(=O)OCCN2CCN(C3CN(Cc4cn(Cc5ccccc5F)nn4)S(=O)(=O)C3)CC2)cc1OC` (stereo unspecified), the inhibition was 11.2% (inactive).

As for `C=CCN1C(=O)[C@H](CC(=O)N2CCN(C(=O)OCC)CC2)[C@@]2(C(=O)OCC)CCCC=C12`, the inhibition is 4.51% (inactive).

Turning to `COC(=O)[C@]12C[C@H](CC(=O)NCCc3ccccc3OC)C(=O)N(Cc3ccccc3)C1=C[C@H](C(C)C)O[C@@H]2C1CC1`, the inhibition is -7.01% (inactive).

Regarding `O=C(COC(=O)CCc1c[nH]c2ccccc12)Nc1cccc(Cl)c1`, the inhibition is 9.41% (inactive).

For the compound `C=CCc1cc(C)ccc1OCCCn1ccnc1`, the inhibition was -6.81% (inactive).

On to `COc1ccc(N2CCN(CCNS(=O)(=O)c3ccc(Cl)s3)CC2)cc1`, for which the inhibition was -1.58% (inactive).

As to `Cc1ccc(OCCCCc2c(C)n[nH]c2C)cc1`, the inhibition is 25.9% (active).

On to `COc1ccc(C2Nc3ccccc3C(=O)N2Cc2cccs2)cc1COc1c(C)cccc1C` (stereo unspecified), for which the inhibition is -6.88% (inactive).

For `O=C1c2ccccc2-c2ncnc3c(N4CCOCC4)cc(N4CCOCC4)c1c23`, the inhibition is -13.8% (inactive).

For `COc1ccc(C)cc1NC(=S)Nc1ccccc1SC`, the inhibition is 1.04% (inactive).

For the compound `Oc1ccc(N=Cc2sc3ccccc3c2Cl)cc1`, the inhibition is 28.4% (active).

For `C[C@H]1[C@H](NC(=O)c2cccc(N(C)C)c2)CC[C@@]23CCCN2C(=O)CCC[C@@H]13`, the inhibition was -4.75% (inactive).

Consider `COc1cccc(OC)c1CN(C)C(=O)c1cnccc1C(F)(F)F`, for which the inhibition was -13.4% (inactive).

With `O=C(NC1CC1)c1ccc(-c2ccccc2)cc1`, the inhibition is -8.19% (inactive).

On to `Cc1ccc(S(=O)(=O)N(CCCN(C)C)Cc2ccc3c(c2)OCO3)cc1`, for which the inhibition was 3.37% (inactive).

For `CCCCC1=CC2=CC(=O)C(C)(OC(=O)CC)C(=O)C2=CN1CCCOC(C)C` (stereo unspecified), the inhibition is 13.3% (inactive).

With `CCCCCCCCCCCCN1[C@@H](CC(C)=O)c2cc(F)cc(F)c2S1(=O)=O`, the inhibition was 2.78% (inactive).

In the case of `O=C(NCCCCO)C(F)(F)C(F)(F)C(F)(F)C(=O)NCCCCO`, the inhibition was -4.23% (inactive).

On to `CN(C)C(=O)N1CCN(C(=O)[C@@H](Cc2ccccc2)NC(=O)[C@H]2O[C@@H](n3ccc(N)nc3=O)[C@H](O)[C@@H]2O)CC1`, for which the inhibition is 8.58% (inactive).

As to `CC(=O)CCS(=O)(=O)c1ccc(C)c(C)c1`, the inhibition is -9.65% (inactive).

As for `CC(=O)Nc1ccc(S(=O)(=O)NC(C)C(=O)OCCOc2ccc(F)cc2)cc1` (stereo unspecified), the inhibition was 3.48% (inactive).

For the compound `COc1ccccc1C(=O)CSc1nnc(-c2ccccn2)n1-c1ccccc1`, the inhibition is -12.9% (inactive).

On to `O=C1OC(Oc2ccc(Br)cc2)(c2ccccc2)c2ccccc21` (stereo unspecified), for which the inhibition was -5.92% (inactive).

On to `C=CCN(Cc1ccc2c(c1)OCO2)C(C#CC1CC1)C(C)(C)C` (stereo unspecified), for which the inhibition was 0.99% (inactive).

As for `C=CCn1c(SCc2ccc(Cl)c(Cl)c2)nnc1C(CO)NC(=O)c1ccc(OC)cc1` (stereo unspecified), the inhibition was -1.56% (inactive).

On to `COc1ccc2c(c1)C(=O)Nc1cc(Cl)ccc1N2`, for which the inhibition is -17% (inactive).

Regarding `CCc1ccccc1NC(=S)Nc1cc(OC)c(NC(=O)C(C)C)cc1OC`, the inhibition is 39.9% (active).

As for `CCOC(=O)C1CCN(C(=O)C(C)(C)NC(=O)Nc2ccccc2Cl)CC1`, the inhibition is 1.3% (inactive).

For the compound `COC(=O)C1CN(Cc2cn(Cc3ccc(F)cc3)nn2)CCS(=O)(=O)N1Cc1ccc(Cl)cc1` (stereo unspecified), the inhibition is -3.71% (inactive).

As to `CCC[C@H]1C(=O)CC[C@@]23CCCN2C(=O)CCC[C@@H]13`, the inhibition was 2.8% (inactive).

Regarding `COc1ccc(-c2ccc3c(n2)CCCN3S(=O)(=O)c2ccc(C)cc2)cc1`, the inhibition was 4.76% (inactive).

In the case of `Nc1nc(O)c(CC(=O)O)s1`, the inhibition was 27.2% (active).

As to `CCCn1c2ccccc2c2cnn(CC(=O)NCCCN3CCCCC3CC)c(=O)c21` (stereo unspecified), the inhibition is -29.8% (inactive).

Turning to `Cc1ccc(C(=O)Nc2c(-c3ccccc3)[nH][nH]c2=O)cc1`, the inhibition was 44.4% (active).

For `COc1ccc(CCC(C)N2CCc3ccccc3C2)cc1` (stereo unspecified), the inhibition is -2.33% (inactive).

On to `Cc1cc(C)c(S(=O)(=O)NN=C2c3ccccc3[C@H]3Cc4csc[n+]4[C@@H]23)c(C)c1`, for which the inhibition is 25.7% (active).

Regarding `Cc1ccc(C)c(CN2CCC(CNC(=O)C3CCCN(c4ncnc5c4nc4n5CCCCC4)C3)CC2)c1` (stereo unspecified), the inhibition is -0.02% (inactive).

Consider `COC(=O)CC1CCc2cc(C)cc(C(CC(C)C)NC(=O)[C@H](CC(C)C)NC(=O)OCc3ccccc3)c2O1` (stereo partly specified), for which the inhibition is -0.76% (inactive).

Regarding `N#Cc1ccc(C(=O)Nc2nc(-c3cccs3)c(C(=O)C(F)(F)F)s2)cc1`, the inhibition is -0.4% (inactive).

For `CC(C)Cn1c(N)c(C(=O)NCc2cccs2)c2nc3ccccc3nc21`, the inhibition was 62.4% (active).

In the case of `CC(C)CCNC(=O)C1CCC(CNc2c(N3CCC(C)CC3)c(=O)c2=O)CC1` (stereo unspecified), the inhibition was -1.37% (inactive).

For the compound `CCOc1ccc(C(CC(=O)O)NC(=O)C23CC4CC(CC(C4)C2)C3)cc1OC` (stereo unspecified), the inhibition is 0.7% (inactive).

As to `Cc1[nH][nH]c(=O)c1C(c1ccc(-c2ccc(Cl)cc2)o1)c1c(C)[nH][nH]c1=O`, the inhibition was 30% (active).

Take `COc1ccc(CCNC(=O)COc2ccc3c(c2)OCO3)cc1`: the inhibition was -6.66% (inactive).

As to `Cc1ccc(C)c(OCCC(=O)OCC(=O)N2CCN(c3ccccc3)CC2)c1`, the inhibition was -10.4% (inactive).

With `O=C(c1ccccc1)c1ccc(-c2ccccc2C(=O)NC2CCCCN(Cc3ccc(Cl)cc3)C2=O)cc1` (stereo unspecified), the inhibition is 15.2% (inactive).

As for `CCSc1nnc(SCC(=O)NNC(=O)c2ccccc2F)s1`, the inhibition was 24.7% (active).

`Clc1ccc(-n2c(COc3ccccc3)nnc2SCc2nc3ccccc3[nH]2)cc1`: the inhibition was -3.9% (inactive).

For the compound `CC(C)(C)N(Cc1ccccc1)C(=O)COC(=O)CCc1c[nH]c2ccccc12`, the inhibition is -14.4% (inactive).

As for `O=C(CCl)N(Cc1cccc([N+](=O)[O-])c1)c1cccc(Cl)c1`, the inhibition was -6.43% (inactive).

Take `CCOC(=O)C1=C(C)OC(N)=C(C#N)C1c1cncc(-c2ccc(F)cc2)c1` (stereo unspecified): the inhibition is 2.25% (inactive).

Turning to `COc1ccc(NC2=CC(=S)NC(C)(C)C2)cc1`, the inhibition was -0.55% (inactive).

For `CC[C@@H](CCC(=O)N(c1ccccc1)c1ccccc1)C1CC1`, the inhibition is -0.32% (inactive).

Take `Cc1ccc2nc(-c3ccc(NC(=O)CN(C)S(=O)(=O)c4ccccc4)cc3)sc2c1`: the inhibition was -18.6% (inactive).

For the compound `COc1ccccc1C1C(C#N)=C(N)Oc2c1c(-c1ccccc1)nn2-c1ccccc1` (stereo unspecified), the inhibition is 68.7% (active).

Consider `C[C@@H]1CN([C@@H](C)CO)C(=O)c2cccc(NC(=O)Nc3cccc4ccccc34)c2O[C@H]1CN(C)S(=O)(=O)c1ccccc1F`, for which the inhibition was -6.81% (inactive).

Consider `COc1cc(NC(=O)COC(=O)c2cnc(C)cn2)c(C)cc1[N+](=O)[O-]`, for which the inhibition was -5.59% (inactive).

`CCn1c(=O)n2n(c1=O)[C@@]1(C=C3CCCC[C@H]32)N=C(NC(=O)c2ccccc2)N(Cc2ccccc2)[C@H]1Cc1ccccc1`: the inhibition was 4.32% (inactive).

In the case of `O=C(NCc1ccccc1Cl)C(=O)NCC1CCCN1S(=O)(=O)c1cccs1` (stereo unspecified), the inhibition is 25.5% (active).

Take `CCCNC(=O)CCn1cc(-c2ccc(OC)cc2)nc1CCN`: the inhibition is -1.08% (inactive).

Take `CCN(CC(=O)NCc1cccs1)c1nnnn1-c1ccccc1`: the inhibition is -4.19% (inactive).

As for `COc1ccc(-c2ccc3nnc(SCC(=O)Nc4ccc(NC(C)=O)cc4)n3n2)cc1`, the inhibition is -3.62% (inactive).

Take `CCCc1c(C)nc2c(Br)cccc2c1Cl`: the inhibition is 3.31% (inactive).

As for `CCCCNC(=O)C[C@@H]1C(=O)N(CCc2ccc(Cl)cc2)C2=CCCC[C@]21C(=O)OCC`, the inhibition was 8.61% (inactive).

For `COc1cc(OC)cc(C(=O)OCC(=O)Nc2sccc2C(N)=O)c1`, the inhibition is 28.2% (active).

As to `NC(=O)c1ccsc1NC(=O)COC(=O)COc1ccc(C=O)cc1`, the inhibition is 2.52% (inactive).

In the case of `CCCCCc1ccc(-c2ccc(OCC)cc2)nc1`, the inhibition was -8.17% (inactive).

As for `CCCCNC(=O)C(C)N(CCN(C)C)C(=O)CCCCCN1C(=O)NC(c2ccc(Cl)cc2)C(C(=O)OCc2ccccc2)=C1C` (stereo unspecified), the inhibition is -0.25% (inactive).

`CCOC(=O)c1ccc(NC(=O)c2c(NCc3ccccc3)[nH]c(=O)[nH]c2=O)cc1`: the inhibition is 1.1% (inactive).
